S1P2 ag: S1P2 (human) receptor agonism. O95136. S1P2-expressing cell line, agonist reporter read-out. activation, % at 4.5 µM. actives 0.46% (n = 97,000); in the data active = activation above about 16%;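 note: 0% = vehicle low control and 100% = maximal reference agonist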
Target sequence (O95136 whole entry, looked up): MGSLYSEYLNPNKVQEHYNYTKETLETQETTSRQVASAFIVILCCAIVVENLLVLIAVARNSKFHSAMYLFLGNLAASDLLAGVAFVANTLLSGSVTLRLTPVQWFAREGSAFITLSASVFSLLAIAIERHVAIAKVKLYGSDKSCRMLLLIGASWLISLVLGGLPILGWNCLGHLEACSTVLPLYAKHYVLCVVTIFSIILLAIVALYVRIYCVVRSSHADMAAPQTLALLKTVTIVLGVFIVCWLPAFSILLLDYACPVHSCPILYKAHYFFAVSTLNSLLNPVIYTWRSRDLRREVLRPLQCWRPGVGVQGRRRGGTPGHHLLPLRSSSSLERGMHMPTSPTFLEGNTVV
HIV Rev-RRE inh: inhibitors of HIV-1 Rev-RRE RNA interaction; P05866; Rev peptide-RRE RNA binding, FRET; inhibition, % at 8 µM; actives 0.79% (n = 97,000); AID 704;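 active = inhibition above the screen-wide mean plus 3 SD, cut at about 35% in these data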;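 note: 0% = median DMSO wells and 100% = median Neomycin B control wells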
Target sequence (P05866 whole entry, looked up): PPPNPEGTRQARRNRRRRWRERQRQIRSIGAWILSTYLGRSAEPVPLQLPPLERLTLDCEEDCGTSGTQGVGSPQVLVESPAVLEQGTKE
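Assay system: Rev peptide and RRE RNA, both fluorescently labelled; times: 5 min preincubation and 15 min binding, 25 °C; detection: FRET, ex 480 nm, em 540 and 671 nm; read-out basis: % inhibition from 671/540 nm acceptor-to-donor ratio, scaled between controls; benchmarks: DMSO low control, neomycin B high control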
GALR2 blocker: antagonists of human galanin receptor 2 (GALR2) | O43603 | GALR2-expressing cells, antagonist mode | inhibition, % at 4 µM | actives 0.39% (n = 140,000); in the data active = inhibition above about 27%;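 note: cells stimulated with galanin 1-16 at roughly its EC80; 0% = agonist challenge control and 100% = basal control without agonist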
GALR2 agonist: agonists of human galanin receptor 2 (GALR2) | actives 0.48% (n = 140,000) | GALR2-expressing cells, agonist activation read-out | O43603 | activation, % (test concentration not listed); in the data active = activation above about 5%, passing the limit was not always enough;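 note: 0% = vehicle buffer wells and 100% = reference agonist at full effect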
EphB4 antag: antagonists of human EphB4-ephrin-B2 interaction | inhibition, % at 7 µM | actives 0.15% (n = 97,000) | EphB4 LBD / TNYL-RAW-Alexa532 peptide, fluorescence polarization;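 active = inhibition above the screen-wide mean inhibition plus 3 SD, cut at about 15% in these data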;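 note: 0% = DMSO wells and 100% = excess unlabeled TNYL-RAW peptide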
S1P2 antag: blocks the human S1P2 receptor; O95136; cell-based S1P2 antagonist assay, inhibition at 5 uM; inhibition, % at 5 µM; actives 0.21% (n = 97,000); in the data active = inhibition above about 45%;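 note: CRE beta-lactamase reporter cells expressing human S1P2 stimulated with S1P; 0% = agonist at EC80 alone and 100% = agonist plus reference antagonist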
Active calls of the source: *; nt = not tested or not shown; [ ] = dose if it differs, or a comment. Only some compounds are listed: those with a hit (about 1.7% of all), similar ones and a draw of the others.

SMILES	S1P2 ag	HIV Rev-RRE inh	GALR2 blocker	GALR2 agonist	EphB4 antag	S1P2 antag
Cc1ccc(C)c(S(=O)(=O)Nc2ccc(O)cc2)c1	-2	3	-2	-4	1	12
CCOc1cc(N(CC)CC)ccc1/C=C(/C#N)c1nc2ccccc2[nH]1	12	132*[fluorescence artefact?]	23	-1	-6	6
CCOC(=O)c1cnc(Nc2nc3ccccc3o2)nc1CN1CCN(C)CC1	-3	20	9	0	16*	18
CC(C)c1ccc(/C=C(\c2nc3ccccc3[nH]2)S(=O)(=O)c2ccccc2)cc1	nt	nt	0	-2	nt	nt
COc1ccc(C(=O)Nc2cc(C(C)=O)c(/C=C/N(C)C)oc2=O)cc1	-1	122*[fluorescence artefact?]	4	-2	6	14
O=C(CSc1nnnn1Cc1ccccc1)Nc1ccc2c(c1)OCO2	-3	-5	5	-2	18*	-18
Cc1[nH]c2ccccc2c1/C=C/c1cc[n+](C)cc1	-3	138*[fluorescence artefact?]	-7	-2	2	14
O=C(CNCc1ccc(Cl)cc1)NCc1ccco1	nt	nt	7	0	nt	nt
Cc1nnc(-c2ccccc2)c(=O)n1/N=C/c1c(O)ccc2ccccc12	-14	130*[fluorescence artefact?]	23	-3	7	16
OCCCc1nc2n(n1)C(c1cccs1)C=C(c1ccc(Br)cc1)N2 (stereo not drawn)	-5	135*[fluorescence artefact?]	2	0	4	15
COc1cc(/C=N/Nc2nc(Nc3ccccc3)nc(-n3nc(C)cc3C)n2)cc(OC)c1OC	nt	nt	7	8.1*	nt	nt
CCn1c(CNC(=O)c2cccc(C)c2)nc2ccccc21	0	-1	-1	-2	-2	-14
CCOC(=O)c1sc2nc(C)c3c(c2c1N)CC(C)(C)OC3	-8	11	-13	-3	15*	-27
O=C(COC(=O)c1ccc(Br)o1)NCc1ccco1	-6	3	-1	-2	-6	13
C=CCn1c(C#N)c(N)sc1=N	-8	9	7	-2	15*	-2
CCCCn1c(=NC(=O)c2ccco2)c(C(=O)OCC)cc2c(=O)n3ccccc3nc21	6	1	-11	7	-4	-9
CCn1c2ccccc2c2cc(Nc3cc(C)nc4ncnn34)ccc21	nt	nt	34*	3	nt	nt
COc1cc(/C=C2\SC(c3ccc(C)cc3)=NC2=O)cc(OC)c1O	-5	50*[fluorescence artefact?]	-2	-2	-2	0
CCCCn1cnc2c([nH]c3ccccc32)c1=O	-4	6	1	0	4	9
Cc1ccc2nc(/C(C#N)=C\c3ccc(Oc4ccc(C(F)(F)F)cc4[N+](=O)[O-])cc3)[nH]c2c1	nt	nt	3	0	nt	nt
COc1ccc(-c2nn(-c3ccccc3)cc2/C=N/NC(=O)c2ccc(Br)o2)cc1	-5	1	-1	-1	-6	47*
OC1(c2cccc(C(F)(F)F)c2)CCN(c2ncnc3c2[nH]c2ccc(F)cc23)CC1	-16	21	11	0	3	49*
O=c1c2ccccc2[nH]c2ccccc12	nt	nt	8	5.6*	nt	nt
Cc1nc(CCN2C(=O)c3ccccc3C2=O)cs1	-4	10	9	-3	1	5
COc1cc2cc(/C=C/C(=O)c3ccco3)c(Cl)nc2cc1OC	1	79*[fluorescence artefact?]	5	-2	9	-18
SMILES	S1P2 ag	HIV Rev-RRE inh	GALR2 blocker	GALR2 agonist	EphB4 antag	S1P2 antag
CN(CC(=O)NC(=O)NCc1ccccc1)Cc1cccc(Cl)c1Cl	nt	nt	-6	0	nt	nt
CCc1ccc(NSc2ccccc2[N+](=O)[O-])cc1	1	16	5	-1	9	-20
Cc1cc(C(=O)CN2C(=O)NC3(CCCc4ccccc43)C2=O)c(C)n1Cc1ccccc1 (stereo not drawn)	9	9	0	-1	5	-22
COc1ccccc1C1CN(c2ccccc2)N=C1c1cccs1 (stereo not drawn)	33*	11	-2	61*	3	-32
Fc1ccc(C2CC(c3ccco3)=NN2c2ccccc2)cc1 (stereo not drawn)	5	0	-6	6	-7	-2
CCCCCCOC(=O)C(C#N)c1nc2ccccc2nc1N1CCN(C)CC1 (stereo not drawn)	-6	24	-6	0	17*	16
O=C1NC2(CCc3ccccc3C2)C(=O)N1CCOc1cccc(Cl)c1 (stereo not drawn)	nt	nt	-4	-2	nt	nt
Cc1cccc(N2C(=O)c3cccc4c(N5CCCCC5)c([N+](=O)[O-])cc(c34)C2=O)c1C	nt	nt	-3	1	nt	nt
CCCCCn1c(N)c(C#N)c2nc3ccccc3nc21	13	23	-9	7.9*	1	-12
Nc1c(S(=O)(=O)c2ccccc2)c2nc3ccccc3nc2n1Cc1ccco1	-2	43*	7	0	-6	0
CCOc1ccc(-c2nnc3n2N=C(c2ccc(OC)cc2)CS3)cc1	2	0	-1	-2	5	-25
CCOC(=O)c1c(NC(=O)c2ccc(N3C(=O)C4C5C=CC(C5)C4C3=O)cc2)sc2c1CCCC2 (stereo not drawn)	-1	-4	-13	-2	-2	18
Oc1cccc2ccc(Nc3ccccn3)nc12	nt	nt	30*	-2	nt	nt
N#CC(c1cccc(Cl)c1)c1ccc2c(C(F)(F)F)cc(C(F)(F)F)nc2n1 (stereo not drawn)	-5	-2	15	-2	-4	88*
CC(C)OC(=O)c1c2c(n3ccccc13)C(=O)c1ccccc1C2=O	nt	nt	-2	1	nt	nt
O=C(N/N=C/c1ccc(N2CCCCC2)o1)c1ccccc1	nt	nt	25	-1	nt	nt
CCOC(=O)Cc1nc2ccccc2[nH]1	-5	6	5	5.4*	-1	-11
COCCNC(=O)/C(C#N)=C1\N=C(N)c2ccccc21	nt	nt	11	-2	nt	nt
Cc1cccn2c(=O)c(/C=C(\C#N)C(=O)NC3CCS(=O)(=O)C3)c(N3CCC(C(N)=O)CC3)nc12 (stereo not drawn)	nt	nt	-4	6.3*	nt	nt
COc1ccc(OC)c(S(=O)(=O)N2CCN(C)CC2)c1	nt	nt	10	-1	nt	nt
Cc1nn(-c2ccc(F)cc2)c2sc(C(=O)N3CCCCCC3)cc12	30*	12	-21	1	12	-26
O=C1c2ccccc2C(=O)C1c1ccnc2ccccc12	-6	9	22	0	4	-6
Cc1ccc(S(=O)(=O)CCSc2nc(C)cc(C(F)(F)F)c2C#N)cc1	-4	64*	4	-2	-3	0
CC(Sc1nc2ccccc2s1)C(=O)NC1CCCc2ccccc21 (stereo not drawn)	nt	nt	5	-1	nt	nt
CSc1nsc(/C=C/Nc2ccc(Cl)cc2)c1C#N	0	42*	3	1	4	27

Source: PubChem (The Scripps Research Institute Molecular Screening Center)
